UPR CHOP act = apoptotic UPR (CHOP) activation; CHO-CHOP luciferase reporter, luminescence; percent of tunicamycin response over DMSO baseline; activation, % at 10 µM; hit rate 0.34% among 330,000; AID 449763;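 active means at 10 µM dose, activation of 40% or more, normalized to positive control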;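 further: 100% = tunicamycin at 10 µg/mL and 0% = DMSO alone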
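Evaluation: % reporter activation, DMSO baseline versus tunicamycin full activation; System: CHO-CHOP luciferase reporter cell line; Input: 500 cells/well; Incubation: 6 h compound treatment, 37 °C; Measured by: Steady-Glo luciferase luminescence; Dosing: one dose, 10 µM in 0.5% DMSO; Buffer or medium: F12 medium, 10% FBS; Benchmarks: positive tunicamycin 10 µg/mL, negative DMSO alone.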
UPR XBP1 act = adaptive UPR (XBP1) activation; AID 463104; CHO-XBP1 luciferase reporter, IRE1-XBP1 UPR activation, luminescence; percent of tunicamycin response, DMSO as zero; hit rate 0.33% among 330,000; activation, % at 20 µM;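 active means versus positive control, 20 µM dose yields 30% or more activation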;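 further: 100% = tunicamycin at 10 µg/mL and 0% = DMSO only wells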
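Assay system: CHO-XBP1 luciferase reporter cells; Schedule: 6 h treatment, 37 °C; Detection: glow luminescence from Steady-Glo reagent; Benchmarks: high control tunicamycin 10 µg/mL final, low control DMSO vehicle only.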
MC4R antagonist = human MC4R antagonism in cAMP assay | P32245 | MC4R-expressing cells, MTII-stimulated cAMP, LANCE TR-FRET | inhibition, % at 6.5 µM | hit rate 0.48% among 360,000 | AID 540295;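 active means inhibition above its plate's cutoff, the mean of tested wells on that plate plus 3 SD, cut at about 29% in these data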;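 further: 0% = Melanotan II alone and 100% = Melanotan II plus saturating MCL0020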
Target sequence (P32245 whole entry, looked up): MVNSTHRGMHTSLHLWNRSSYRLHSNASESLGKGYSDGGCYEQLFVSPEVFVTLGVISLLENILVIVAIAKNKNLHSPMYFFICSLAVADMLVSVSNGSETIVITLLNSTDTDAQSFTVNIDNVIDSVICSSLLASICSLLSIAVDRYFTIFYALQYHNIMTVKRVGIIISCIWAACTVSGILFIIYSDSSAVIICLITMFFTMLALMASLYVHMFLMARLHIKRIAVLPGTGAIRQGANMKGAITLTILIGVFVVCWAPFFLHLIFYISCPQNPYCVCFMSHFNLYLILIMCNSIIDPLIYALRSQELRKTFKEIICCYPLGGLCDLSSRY
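material = U2OS cells stably expressing human melanocortin 4 receptor (MC4R) | also added = Melanotan II challenge | dosing = single nominal compound dose of 6.5 µM | detection = TR-FRET with Eu-cAMP and labeled anti-cAMP, 671 nm | replication = singlicate | timing = compound 30 min, challenge 1 h, detection 1 h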
Bfl-1 A1 inh = inhibitors of the anti-apoptotic protein A1, read as caspase activation | MEF A1-2A-BIM cells, Caspase-Glo 3/7 luminescence, 3 h; percent of clofoctol response, vehicle zero | caspase activation, % (concentration not given with the values) | hit rate 0.066% among 330,000;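 active means over half of replicate activation scores above 10%, or exactly half above 10 with the replicate mean above 10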
MC4R barr agon = human MC4R agonism via beta-arrestin; hit rate 0.98% among 360,000; P32245; activation, % at 8.9 µM; U2OS MC4R beta-arrestin complementation, luminescence; percent of melanotan II response, DMSO zero; AID 540308;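 active means activation above a per-plate cutoff, the mean activation of sample wells on that plate plus 3 SD, cut at about 8% in these data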
UPR CHOP confirm = confirmation of apoptotic unfolded protein response (CHOP) activators | shares compounds with UPR CHOP act | CHO-CHOP cells, CHOP-luciferase reporter luminescence; percent of tunicamycin response, DMSO as zero | activation, % at 10 µM | hit rate 64% among 1,000; in the data active means activation above about 33%;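 further: 0% = DMSO wells and 100% = tunicamycin 10 µg/mL wells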
XBP1 UPR conf = adaptive UPR (XBP1) activation, confirmed. shares compounds with UPR XBP1 act. CHO-XBP1 IRE1-XBP1 luciferase reporter, luminescence. activation, % at 20 µM. hit rate 63% among 1,000. AID 485299;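 active means reporter signal at least 30% of the positive control's activation in two or more of four replicate wells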;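 further: plate controls were DMSO negative control for no effect and tunicamycin 10 µg/mL positive control for full effect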
Active calls of the source: *; . = no result given. In the library only some 2% were active in any assay of this set; here they are far more common.

SMILES | UPR CHOP act | UPR XBP1 act | MC4R antagonist | Bfl-1 A1 inh | MC4R barr agon | UPR CHOP confirm | XBP1 UPR conf
CC[C@H](C)[C@H]1O[C@]2(CC[C@@H]1C)C[C@@H]1C[C@@H](CC=C(C)[C@@H](O[C@H]3C[C@H](OC)[C@@H](O[C@H]4C[C@H](OC)[C@@H](O)[C@H](C)O4)[C@H](C)O3)[C@@H](C)C=CC=C3CO[C@@H]4[C@H](O)C(C)=C[C@@H](C(=O)O1)[C@]34O)O2 | 39 | 64* | 4 | 0 | 2 | . | .
Cc1ccc(C)c(NC(=S)c2ccccn2)c1 | 125* | 33* | -5 | -1 | -1 | 112* | 13
Oc1ccc(CN2CCC(Cc3ccccc3)CC2)c2cccnc12 | 385* | 39* | . | . | . | 254* | 31*
CC1CN(C2CCCCC2)C(=O)NC1=O (centres undefined) | . | . | 3 | . | -2 | . | .
O=c1cc(C(Cl)(Cl)Cl)oc2c1ccc1ccccc12 | 47* | 163* | -23 | -1 | -2 | 33* | 286*
Cc1ccc(-n2c(SCC(=O)O)nc3sc4c(c3c2=O)CCCC4)cc1 | -2 | 0 | 9 | 1 | 2 | . | .
CCOc1cc(/C=C2/NC(=S)NC2=O)ccc1OCc1ccc([N+](=O)[O-])cc1 | 165* | 127* | 8 | 0 | -2 | 26 | 39*
O=C(NCCc1ccc(O)c(O)c1)C1COc2ccccc2O1 (centres undefined) | 64* | 50* | 6 | 0 | 0 | 9 | 46*
CCOc1cc(/C=N/Nc2cc(C)nc(-n3nc(C)cc3C)n2)ccc1O | 86* | 48* | -13 | 8.6* | -1 | 63* | 27
Clc1ccc(-c2ccc(/C=N/Nc3nncc(-c4ccccc4)n3)o2)cc1 | 42* | 76* | 4 | 0 | 0 | 44* | 145*
CCOC(=O)c1sc(NC(=S)NC(=O)c2ccccc2)c(C(=O)OCC)c1C | 51* | 51* | 5 | 1 | -1 | 98* | 114*
CCCCCC(=O)N1C[C@H](O)[C@@H](n2cc(C3CC3)nn2)C[C@@H]1c1ccc(C)cc1 | . | . | 12 | . | 1 | . | .
O=C(CSc1nnc(SCc2ccccc2)s1)N/N=C/C=C\c1ccco1 | 1 | 1 | 3 | -1 | -1 | . | .
Cc1ccc(CN2C(=O)C(C)Sc3ccc(C#N)cc32)cc1 (centres undefined) | . | . | -4 | . | 2 | . | .
Cc1cc(C)cc(C(O)c2ncc(-c3ccc(F)cc3)[nH]2)c1 (centres undefined) | . | . | 11 | . | -2 | . | .
C/C(Cl)=C\Cn1c(O)c(N=NC(N)=S)c2cc(Br)ccc21 | 5 | 84* | -34 | -1 | -6 | . | 120*
O=C(CCCCC(=O)NN=Cc1ccc2c(c1)CCC2)NN=Cc1ccc2c(c1)CCC2 | . | . | 7 | . | 1 | . | .
CS(=O)(=O)c1ccc(-c2cnc3c(NC=O)cc(-c4ccsc4)cn23)cc1 | . | . | -2 | . | 5 | . | .
O=C(O)c1ccc(N2C(=O)/C(=C/c3ccc(-c4ccc([N+](=O)[O-])cc4)o3)C=C2c2ccccc2)cc1 | 44* | 57* | 10 | 0 | -1 | 20 | 80*
O=C(NCC1CCOCC1)c1ccc(-c2ccc(F)c(F)c2)c2ccoc12 | . | . | 8 | . | -1 | . | .
CCc1ccc2[nH]c(=O)c(CN(Cc3ccc(F)cc3)C(c3nnnn3CCN3CCOCC3)C(C)C)cc2c1 (centres undefined) | 55* | 38* | 12 | 0 | -1 | -2 | 0
CC1=C(CC/C(C)=N/NC(N)=S)C(C)(C)CCC1 | 151* | 58* | 3 | 0 | 0 | 48* | 55*
CCCCN(c1ccccc1)S(=O)(=O)c1cccc(C(=O)Nc2c(C)n(C)n(-c3ccccc3)c2=O)c1 | . | . | -1 | . | 1 | . | .
CC1CCCCC1N1CN=C(Nc2nc3ccccc3s2)NC1 (centres undefined) | 46* | 90* | -5 | 0 | 2 | 86* | 99*
CN(C)c1ccc(-c2ccnc3c2CC(C)(C(=O)NCc2ccc(F)c(F)c2)O3)cc1 (centres undefined) | . | . | 1 | . | -1 | . | .
O=C(C=Cc1cccs1)c1ccccc1 | . | . | 6 | . | 1 | . | .

Source: PubChem (several laboratories)
